These results are taken from ChEMBL document CHEMBL4007452, “Discovery of an Orally Selective Inhibitor of Signal Transducer and Activator of Transcription 3 Using Advanced Multiple Ligand Simultaneous Docking” (J Med Chem, 2017).

SMILES strings stand for the structures. The source made the active and inactive calls. No cut-off for these calls is given here.

In one data set the test system is U2OS. Description: Antiproliferative activity against human U2OS cells after 24 hrs by MTT assay. In kind it is functional, cell-based. An outline of the steps: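 Cells were seeded at 3000 per well and incubated 24 h at 37 °C. Compounds were added in triplicate with 10% FBS: 0.1-10 or 0.1-20 µM for cancer lines, 3.125-400 µM for MCF-10A. Viability was read by MTT absorbance at 595 nm, with IC50 fitted from the curves. DMSO stocks were 20 mM.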
A general note: Tetrazolium assays rely on reduction of a dye to a coloured formazan, in cell work by metabolically active cells.

Data set [1] addresses T1, Signal transducer and activator of transcription 3 (Homo sapiens, UniProt P40763). Put plainly: Binding affinity to fluorescently labeled STAT3 (unknown origin) by MST-analysis. A digest of the protocol: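 Labeled STAT3 protein held constant at 10-20 nM, titrated against up to 16 serial dilutions of unlabeled inhibitor. […] Protein was dye-labeled and freed of excess dye within 45 min. Equal volumes were mixed, loaded into glass capillaries and read by microscale thermophoresis.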

Data set [2] has as its target T2, Signal transducer and activator of transcription 1-alpha/beta (Homo sapiens) (UniProt P42224).
T2 sequence (whole entry): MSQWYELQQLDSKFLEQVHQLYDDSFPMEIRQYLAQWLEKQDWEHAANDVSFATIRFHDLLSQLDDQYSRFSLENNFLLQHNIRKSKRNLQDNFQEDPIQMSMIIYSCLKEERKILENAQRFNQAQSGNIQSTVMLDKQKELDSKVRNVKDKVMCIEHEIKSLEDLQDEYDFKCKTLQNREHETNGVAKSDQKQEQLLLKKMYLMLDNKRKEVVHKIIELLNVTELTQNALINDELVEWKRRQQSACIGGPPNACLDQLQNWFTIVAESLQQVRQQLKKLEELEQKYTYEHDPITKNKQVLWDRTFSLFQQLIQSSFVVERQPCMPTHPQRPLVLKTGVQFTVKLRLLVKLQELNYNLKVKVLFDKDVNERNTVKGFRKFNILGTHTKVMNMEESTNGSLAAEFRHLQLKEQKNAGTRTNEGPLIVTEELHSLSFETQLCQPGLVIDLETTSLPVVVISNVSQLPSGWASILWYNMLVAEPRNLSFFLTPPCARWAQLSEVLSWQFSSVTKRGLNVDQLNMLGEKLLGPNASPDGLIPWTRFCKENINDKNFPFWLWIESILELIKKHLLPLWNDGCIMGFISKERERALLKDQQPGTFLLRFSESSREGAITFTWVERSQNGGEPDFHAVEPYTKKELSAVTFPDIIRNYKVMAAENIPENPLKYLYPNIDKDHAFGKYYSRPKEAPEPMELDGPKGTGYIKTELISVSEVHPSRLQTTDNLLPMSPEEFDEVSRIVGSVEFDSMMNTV
Put plainly: Inhibition of STAT1 in human MDA-MB-231 cells assessed as reduction in IFN-gamma-induced STAT1 phosphorylation at 2.5 to 5 uM preincubated for 2 hrs followed by IFN-gamma stimulation measured after 30 mins by Western blot analysis. The class given is cell-based. A digest of the protocol: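 MDA-MB-231 cells were allowed to adhere overnight, then serum-starved. They were pretreated 2 h with 2.5-5 µM compound or DMSO and stimulated with IFN-γ (50 ng/mL). Cells were harvested after 30 min and immunoblotted for P-STAT1(Y701) and T-STAT1.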

For data set [3], the system named is MDA-MB-231. Description: Anticancer activity against human MDA-MB-231 cells xenografted in BALB/c nude mouse assessed as reduction in tumor volume at 2.5 mg/kg, po qd administered for 32 days. The class given is functional. Further details: scale not given: the % may be the effect or the level left. A digest of the protocol:
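Female athymic BALB/c nude mice, 6 weeks old, bearing s.c. flank MDA-MB-231 xenografts (5 x 10^6 cells). Dosing began at about 100 mm3 tumor volume; 8 mice per group, one tumor each. Drug was given orally in saline, with a saline vehicle control, for 32 days. Caliper L and W measured every other day; volume = 0.5236×L×W².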
(A xenograft is tissue or cells of one species grown in another, often human tumour cells in immunodeficient mice.)

Data set [4] concerns MDA-MB-231. Description: Anticancer activity against human MDA-MB-231 cells xenografted in BALB/c nude mouse assessed as reduction in tumor volume at 5 mg/kg, po qd administered for 32 days. The note with it: in the assay text read “tumor weight” for “tumor volume”. Also noted: scale not given: the % may be the effect or the level left. The class given is functional.
For data set [5], the system named is Mus musculus. Put plainly: Toxicity in BALB/c nude mouse xenografted with human MDA-MB-231 cells assessed as heart damage at 2.5 to 10 mg/kg, po qd administered for 32 days by H&E staining based light microscopy. The class given is organism-based. To be noted: in vivo, 768 h. A digest of the protocol:
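6-week-old female athymic SPF BALB/c nude mice received 5 x 10^6 MDA-MB-231 cells s.c. in the flank. Oral treatment began once tumors reached about 100 mm3, with 8 mice per group and a saline vehicle control. […] Treatment lasted 32 days. Heart, liver, spleen, lung and kidney were fixed 48 h in 10% neutral-buffered formaldehyde, paraffin-embedded, cut at 5 µm, H&E-stained and examined by light microscopy.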

Data set [6] concerns Mus musculus. Put plainly: In vivo inhibition of STAT3 in po dosed BALB/c nude mouse xenografted with human MDA-MB-231 assessed as reduction in p-STAT3 level administered as qd for 32 days by DAB-staining based IHC analysis. The class given is functional, organism-based. An outline of the steps:
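Fixed sections of MDA-MB-231 xenograft tumors from orally dosed nude mice were immunostained for p-STAT3, with positive cells visualized by DAB.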

A short description of data set [7]: Tmax in Sprague-Dawley rat plasma at 1 mg/kg, iv measured after 24 hrs by UPLC analysis. The class given is ADME, organism-based. A digest of the protocol: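 Rats dosed i.v. or p.o. Plasma concentrations followed from 2 min to 24 h after dosing. The bioanalytical method was validated to FDA guidelines for selectivity, linearity, LLOQ, accuracy, precision, recovery, matrix effect and stability.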

A short description of data set [8]: Apparent volume of distribution in Sprague-Dawley rat plasma at 1 mg/kg, iv measured after 24 hrs by UPLC analysis. The class given is ADME, organism-based. To be noted: read-out: Vz. An outline of the steps:
(§1)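 Rat plasma sampled from 2 min to 24 h after a single i.v. (1 mg/kg) or p.o. (10 mg/kg) dose. Parameters were derived from the concentration-time profiles. The bioanalytical method was validated to FDA guidelines for selectivity, linearity, LLOQ, accuracy, precision, recovery, matrix effect and stability.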

The subject of data set [9] is Rattus norvegicus. Put plainly: AUMC (0 to t) in Sprague-Dawley rat plasma at 1 mg/kg, iv measured after 24 hrs by UPLC analysis. The class given is ADME, organism-based. To be noted: in vivo. A digest of the protocol: as §1
Data set [10] deals with Rattus norvegicus. Put plainly: AUMC (0 to infinity) in Sprague-Dawley rat plasma at 1 mg/kg, iv measured after 24 hrs by UPLC analysis. In kind it is ADME, organism-based. The note with it: in vivo. An outline of the steps:
as §1

A short description of data set [11]: MRT (0 to infinity) in Sprague-Dawley rat plasma at 1 mg/kg, iv measured after 24 hrs by UPLC analysis. In kind it is ADME, organism-based. An outline of the steps:
as §1

Data set [12] in a line: Cmax in Sprague-Dawley rat plasma at 10 mg/kg, po measured after 24 hrs by UPLC analysis. In kind it is ADME, organism-based. Also noted: dose 10 mg/kg, route oral. An outline of the steps: as §1
Data set [13] deals with Rattus norvegicus. Description: Apparent volume of distribution in Sprague-Dawley rat plasma at 10 mg/kg, po measured after 24 hrs by UPLC analysis. In kind it is ADME, organism-based. The note with it: in vivo. A digest of the protocol: as §1
Data set [14] is described as follows: Clearance in Sprague-Dawley rat plasma at 10 mg/kg, po measured after 24 hrs by UPLC analysis. In kind it is ADME, organism-based. A digest of the protocol: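 Parameters were derived from the concentration-time profiles. The bioanalytical method was validated to FDA guidelines for selectivity, linearity, LLOQ, accuracy, precision, recovery, matrix effect and stability.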

In data set [15] the test system is Rattus norvegicus. Put plainly: AUMC (0 to t) in Sprague-Dawley rat plasma at 10 mg/kg, po measured after 24 hrs by UPLC analysis. In kind it is ADME, organism-based. To be noted: in vivo. A digest of the protocol:
as §1

For data set [16], the target named is T1, Signal transducer and activator of transcription 3. The note with it: 2.5 to 5 uM.

T1 sequence (P40763 whole entry): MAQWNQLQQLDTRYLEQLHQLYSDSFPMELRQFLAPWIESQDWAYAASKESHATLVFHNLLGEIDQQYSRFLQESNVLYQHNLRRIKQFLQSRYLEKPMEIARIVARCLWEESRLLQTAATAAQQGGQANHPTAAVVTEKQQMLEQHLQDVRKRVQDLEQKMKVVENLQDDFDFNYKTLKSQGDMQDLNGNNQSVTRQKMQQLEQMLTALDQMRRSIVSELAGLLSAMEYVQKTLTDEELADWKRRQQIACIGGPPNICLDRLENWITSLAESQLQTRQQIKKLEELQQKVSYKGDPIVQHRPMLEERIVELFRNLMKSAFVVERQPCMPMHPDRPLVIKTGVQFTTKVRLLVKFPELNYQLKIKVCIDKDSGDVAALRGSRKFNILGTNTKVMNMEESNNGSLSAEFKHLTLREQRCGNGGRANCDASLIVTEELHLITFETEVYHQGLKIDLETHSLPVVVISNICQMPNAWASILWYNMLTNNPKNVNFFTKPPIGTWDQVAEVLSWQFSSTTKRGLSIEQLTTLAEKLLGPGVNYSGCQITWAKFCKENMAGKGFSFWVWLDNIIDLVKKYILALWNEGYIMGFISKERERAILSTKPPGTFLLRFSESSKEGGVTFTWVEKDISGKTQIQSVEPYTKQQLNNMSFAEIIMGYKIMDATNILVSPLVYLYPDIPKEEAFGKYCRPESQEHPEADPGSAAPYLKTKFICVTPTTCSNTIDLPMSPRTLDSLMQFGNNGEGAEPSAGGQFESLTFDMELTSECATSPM

Usually IC50 stands for the concentration that inhibits the measured activity by half. What is called Ki is a measure of affinity in units of concentration, obtained from inhibition or displacement. What is called Tmax is the time from dosing to the highest level. The term MRT inf denotes a mean duration of stay, worked out from the concentration-time curve. The Cmax is the highest concentration seen after dosing. In general, CL/F refers to clearance divided by bioavailability, as obtained after extravascular dosing. In the data set on U2OS, `NS(=O)(=O)c1cccc2c1C(=O)C=C(Nc1ccccc1N1CCNCC1)C2=O` registered a concentration for half-maximal inhibition (IC50) of 1.5 µM. The molecule further showed an inhibition constant (Ki) in data set [1] of 2.42 µM. The inhibition entry in data set [2] is “inactive”. The Activity with MDA-MB-231 [3] was 53%; in the data set with MDA-MB-231 [4] it was 60%; in the data set on Mus musculus [5], “Non-Toxic”. In addition, in the data set with Mus musculus [6], the inhibition result is “Dose-dependent effect”. The Tmax in data set [7] worked out at 1.98 min. In addition, the Vd in data set [8] was determined as 4.94 L/kg. The AUMCt in the data set with Rattus norvegicus [9] amounted to 109.3 hr2.ng/ml; with Rattus norvegicus [15] it was 1622.6 hr2.ng/ml. The same molecule registered an AUMC in the data set with Rattus norvegicus [10] of 149 hr2.ng/ml. The MRT inf in [11] amounted to 42.6 min. This molecule registered a Cmax in [12] of 0.54 µg/mL. Further, the Vz in the data set on Rattus norvegicus [13] worked out at 32.0925 L/kg. Moreover, the CL/F in [14] was 11.8 L/h/kg. Besides, in [16], the inhibition entry is “Active”.
